Test results reported in ChEMBL document CHEMBL5712078, “BRD9 Inhibition, Alone or in Combination with Cytostatic Compounds as a Therapeutic Approach in Rhabdoid Tumors” (Int J Mol Sci, 2017).
The source made the active and inactive calls. The rule behind the calls is not given here.

Assays:
BT-12 [1] = test: Induction of cell cycle arrest in human BT-12 cells assessed as accumulation of cells at G1 phase at 5 uM incubated for 72 hrs by flow cytometry analysis (reference value: 65+/-3.9%); assay type: functional
How it was run: (§1)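 Cell cycle. Seeding and 72 h treatment as for the apoptosis assay, with I-BRD9 or BI-9564 at 0, 5, 10 or 20 µM final. A 100 µL cell suspension was stained with DAPI and read by flow cytometry. Percentage of cells in G1, n ≥3, mean ± SD, one-way ANOVA versus control.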

G-401 [2] = test: Anti-proliferative activity against human G-401 cells assessed as cell viability incubated for 72 hrs by MTT assay; assay type: functional, cell-based; conditions: G-401, 72 h
How it was run: (§2)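 MTT proliferation assay. Cells were seeded at 3000 (BT16, KD, G401) or 5000 (BT12, Chla266) cells per well and drug was added after 24 h, final 0.001–100 µM. Read at 72 or 144 h; 144 h wells got fresh medium and drug on day 3. MTT for 3 h, formazan dissolved in isopropanol/0.04 N HCl, absorbance at 570/630 nm. Technical triplicates, ≥3 independent runs, IC50 derived.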

CHLA-266 [3] = test: Anti-proliferative activity against human CHLA-266 cells assessed as cell viability incubated for 144 hrs by MTT assay; assay type: functional, cell-based; conditions: CHLA-266, 144 h; how it was run: as §2
CHLA-266 [4] = test: Anti-proliferative activity against human CHLA-266 cells assessed as cell viability incubated for 72 hrs by MTT assay; assay type: functional, cell-based; conditions: CHLA-266, 72 h; how it was run: as §2
[5] = Anti-proliferative activity against human BT-16 cells assessed as cell viability incubated for 72 hrs by MTT assay; assay type: functional, cell-based; conditions: BT-16, 72 h; how it was run: as §2
BT-12 [6] = test: Anti-proliferative activity against human BT-12 cells assessed as cell viability incubated for 144 hrs by MTT assay; assay type: functional, cell-based; conditions: BT-12, 144 h; how it was run: as §2
BT-12 [7] = test: Anti-proliferative activity against human BT-12 cells assessed as cell viability incubated for 72 hrs by MTT assay; assay type: functional, cell-based; conditions: BT-12, 72 h; how it was run: as §2
G-401 [8] = test: Anti-proliferative activity against human G-401 cells assessed as cell viability incubated for 144 hrs by MTT assay; assay type: functional, cell-based; conditions: G-401, 144 h; how it was run: as §2
[9] = Anti-proliferative activity against human KD cells assessed as cell viability incubated for 72 hrs by MTT assay; assay type: functional, cell-based; how it was run: as §2
[10] = Anti-proliferative activity against human KD cells assessed as cell viability incubated for 144 hrs by MTT assay; assay type: functional, cell-based; how it was run: as §2
BT-12 [11] = test: Induction of cell cycle arrest in human BT-12 cells assessed as accumulation of cells at G1 phase at 10 uM incubated for 72 hrs by flow cytometry analysis (reference value: 65+/-3.9%); assay type: functional; how it was run: as §1
BT-12 [12] = test: Induction of cell cycle arrest in human BT-12 cells assessed as accumulation of cells at G1 phase at 20 uM incubated for 72 hrs by flow cytometry analysis (reference value: 65+/-3.9%); assay type: functional; how it was run: as §1
CHLA-266 [13] = test: Induction of cell cycle arrest in human CHLA-266 cells assessed as accumulation of cells at G1 phase at 5 uM incubated for 72 hrs by flow cytometry analysis (reference value: 74.1+/-3.2%); assay type: functional; how it was run: as §1
CHLA-266 [14] = test: Induction of cell cycle arrest in human CHLA-266 cells assessed as accumulation of cells at G1 phase at 10 uM incubated for 72 hrs by flow cytometry analysis (Rvb =74.1+/-3.2%); assay type: functional; how it was run: as §1
CHLA-266 [15] = test: Induction of cell cycle arrest in human CHLA-266 cells assessed as accumulation of cells at G1 phase at 20 uM incubated for 72 hrs by flow cytometry analysis (reference value: 74.1+/-3.2%); assay type: functional; how it was run: as §1
G-401 [16] = test: Induction of cell cycle arrest in human G-401 cells assessed as accumulation of cells at G1 phase at 5 uM incubated for 72 hrs by flow cytometry analysis (reference value: 51.7+/-2%); assay type: functional
How it was run: (§3)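 72 h DAPI flow-cytometry cell-cycle assay. Chla266 in IMDM/20% FBS seeded at 30,000 cells/mL; G401 in DMEM/10% FBS at 10,000 cells/mL; 1 mL/well, 37 °C, 5% CO2. Next day the medium was replaced with inhibitor at final 0, 5, 10 or 20 µM. Cells were harvested, PBS-washed, and the G1 percentage was read. n ≥ 3, mean ± SD, one-way ANOVA vs control.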

G-401 [17] = test: Induction of cell cycle arrest in human G-401 cells assessed as accumulation of cells at G1 phase at 10 uM incubated for 72 hrs by flow cytometry analysis (reference value: 51.7+/-2%); assay type: functional; how it was run: as §3
BT-12 [18] = test: Induction of apoptosis in human BT-12 cells assessed as necrotic cells at 5 uM incubated for 72 hrs by flow cytometry analysis (reference value: 10.1+/-2.2%); assay type: functional
How it was run: (§4)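 Annexin V/PI flow assay. G401 at 10,000 cells/mL and BT12 or Chla266 at 30,000 cells/mL were seeded in 12-well plates. Next day medium was replaced with medium holding I-BRD9 or BI-9564 at 0, 5, 10 or 20 µM final for 72 h. Cells were washed in PBS, stained with FITC-Annexin V and propidium iodide for 15 min in the dark at room temperature, then read by flow cytometry. Percentage of dead cells, n ≥3, mean ± SD, one-way ANOVA versus control.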

BT-12 [19] = test: Induction of apoptosis in human BT-12 cells assessed as necrotic cells at 10 uM incubated for 72 hrs by flow cytometry analysis (reference value: 10.1+/-2.2%); assay type: functional; how it was run: as §4
BT-12 [20] = test: Induction of apoptosis in human BT-12 cells assessed as necrotic cells at 20 uM incubated for 72 hrs by flow cytometry analysis (Rvb=10.1+/-2.2%); assay type: functional; how it was run: as §4
CHLA-266 [21] = test: Induction of apoptosis in human CHLA-266 cells assessed as necrotic cells at 5 uM incubated for 72 hrs by flow cytometry analysis (Rvb= 5.4+/-1.0%); assay type: functional; how it was run: as §4
CHLA-266 [22] = test: Induction of apoptosis in human CHLA-266 cells assessed as necrotic cells at 10 uM incubated for 72 hrs by flow cytometry analysis (Rvb= 5.4+/-1.0 %); assay type: functional; how it was run: as §4
CHLA-266 [23] = test: Induction of apoptosis in human CHLA-266 cells assessed as necrotic cells at 20 uM incubated for 72 hrs by flow cytometry analysis (Rvb= 5.4+/-1.0 %); assay type: functional; how it was run: as §4
G-401 [24] = test: Induction of apoptosis in human G-401 cells assessed as necrotic cells at 5 uM incubated for 72 hrs by flow cytometry analysis (Rvb= 6.2+/-0.8 %); assay type: functional; how it was run: as §4
G-401 [25] = test: Induction of apoptosis in human G-401 cells assessed as necrotic cells at 10 uM incubated for 72 hrs by flow cytometry analysis (Rvb= 6.2+/-0.8 %); assay type: functional; how it was run: as §4
G-401 [26] = test: Induction of apoptosis in human G-401 cells assessed as necrotic cells at 20 uM incubated for 72 hrs by flow cytometry analysis (Rvb= 6.2+/-0.8 %); assay type: functional; how it was run: as §4
BT-12 [27] = test: Induction of cell cycle arrest in human BT-12 cells assessed as accumulation of cells at G1 phase incubated for 72 hrs by flow cytometry analysis; assay type: functional, cell-based; conditions: dose 5-20 µM; how it was run: as §1
CHLA-266 [28] = test: Induction of cell cycle arrest in human CHLA-266 cells assessed as accumulation of cells at G1 phase incubated for 72 hrs by flow cytometry analysis; assay type: functional, cell-based; conditions: dose 5-20 µM; how it was run: as §3
G-401 [29] = test: Induction of cell cycle arrest in human G-401 cells assessed as accumulation of cells at G1 phase incubated for 72 hrs by flow cytometry analysis; assay type: functional, cell-based; conditions: dose 5-20 µM; how it was run: as §3
BT-12 [30] = test: Induction of apoptosis in human BT-12 cells assessed as necrotic cells incubated for 72 hrs by flow cytometry analysis; assay type: functional, cell-based; conditions: dose 5-20 µM; how it was run: as §4
CHLA-266 [31] = test: Induction of apoptosis in human CHLA-266 cells assessed as necrotic cells incubated for 72 hrs by flow cytometry analysis; assay type: functional, cell-based; conditions: dose 5-20 µM; how it was run: as §4
G-401 [32] = test: Induction of apoptosis in human G-401 cells assessed as necrotic cells incubated for 72 hrs by flow cytometry analysis; assay type: functional, cell-based; conditions: dose 5-20 µM; how it was run: as §4
CHLA-266 [33] = test: Cytotoxicity against human CHLA-266 cells assessed as change in cell viability at 5 to 20 uM treated for 72 hrs; assay type: functional, cell-based; conditions: dose 5-20 µM; how it was run: as §4

## COc1cc(-c2cn(C)c(=O)c3cnccc23)c(OC)cc1CN(C)C
BT-12 [1]
  Activity: 73.1%
G-401 [2]
  IC50: 12.5 µM
CHLA-266 [3]
  IC50: 33.7 µM
CHLA-266 [4]
  IC50: > 100 µM
[5]
  IC50: 15.9 µM
BT-12 [6]
  IC50: 17.2 µM
BT-12 [7]
  IC50: > 100 µM
G-401 [8]
  IC50: 10.8 µM
[9]
  IC50: 22.3 µM
[10]
  IC50: 10.8 µM
BT-12 [11]
  Activity: 74%
BT-12 [12]
  Activity: 78.9%
CHLA-266 [13]
  Activity: 80%
CHLA-266 [14]
  Activity: 81.2%
CHLA-266 [15]
  Activity: 83.6%
G-401 [16]
  Activity: 57.6%
G-401 [17]
  Activity: 59.5%
BT-12 [18]
  Activity: 14.2%
BT-12 [19]
  Activity: 15.9%
BT-12 [20]
  Activity: 17.3%
CHLA-266 [21]
  Activity: 10%
CHLA-266 [22]
  Activity: 11%
CHLA-266 [23]
  Activity: 12.9%
G-401 [24]
  Activity: 6.8%
G-401 [25]
  Activity: 7.3%
G-401 [26]
  Activity: 7.6%
BT-12 [27]
  Activity: Dose-Dependent Effect
CHLA-266 [28]
  Activity: Dose-Dependent Effect
G-401 [29]
  Activity: Dose-Dependent Effect
BT-12 [30]
  Activity: Dose-Dependent Effect
CHLA-266 [31]
  Activity: Dose-Dependent Effect
G-401 [32]
  Activity: Dose-Dependent Effect
CHLA-266 [33]
  Activity: Active
